Measurements: ChEMBL document CHEMBL4196166 (J Med Chem, 2018)
Calls of active or inactive are those of the source. The calls are words filed in the database; no cut-off is given here.

What was measured:
Homo sapiens = test: Antimetastatic activity against human PSC xenografted in BALB/c nu/nu mouse co-implanted with human AsPC1 cells assessed as reduction in metastasis lesions in liver at 10 mg/kg/day, ip measured after 28 days post first dose by haematoxylin and eosin staining-based microscopic analysis; assay type: functional, organism-based
In short: (§1)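 Female athymic BALB/c nu/nu mice, 6–8 weeks old. 1×10^6 AsPC-1 and 1×10^6 human pancreatic stellate cells in 50 µL PBS injected into the pancreatic tail. Treatment randomized on day 7 (n = 4/group) for 4 weeks: 10 mg/kg/day ip in 50 mM sodium acetate pH 5.5/10% DMSO/1% Kolliphor HS-15, or gemcitabine 75 mg/kg by oral gavage twice weekly, or vehicle. At kill, liver scored for visible macrometastases, fixed in formalin, and 4 µm sections stained with H&E. Chi-square test.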

Plasminogen = Plasminogen (Homo sapiens, UniProt P00747); test: Inhibition of plasmin (unknown origin) at 10 nM to 33.3 uM after 30 mins by gel-based ABPP assay
Chain of Plasminogen (P00747 97-580 limits assumed): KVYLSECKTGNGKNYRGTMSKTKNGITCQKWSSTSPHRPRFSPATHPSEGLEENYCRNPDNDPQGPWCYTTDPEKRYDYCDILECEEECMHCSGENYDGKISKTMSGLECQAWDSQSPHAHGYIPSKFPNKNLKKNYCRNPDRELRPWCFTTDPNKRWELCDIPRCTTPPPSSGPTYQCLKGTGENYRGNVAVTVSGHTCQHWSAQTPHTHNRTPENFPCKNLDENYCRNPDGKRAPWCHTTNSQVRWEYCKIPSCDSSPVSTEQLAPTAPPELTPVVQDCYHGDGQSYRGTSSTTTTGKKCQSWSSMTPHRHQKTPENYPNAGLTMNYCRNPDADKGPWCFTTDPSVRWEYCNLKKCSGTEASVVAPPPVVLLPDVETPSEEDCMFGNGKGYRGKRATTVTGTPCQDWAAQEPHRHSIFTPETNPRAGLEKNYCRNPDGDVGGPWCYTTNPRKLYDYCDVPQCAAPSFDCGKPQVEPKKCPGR
Chain of Plasminogen (P00747 581-810 limits assumed): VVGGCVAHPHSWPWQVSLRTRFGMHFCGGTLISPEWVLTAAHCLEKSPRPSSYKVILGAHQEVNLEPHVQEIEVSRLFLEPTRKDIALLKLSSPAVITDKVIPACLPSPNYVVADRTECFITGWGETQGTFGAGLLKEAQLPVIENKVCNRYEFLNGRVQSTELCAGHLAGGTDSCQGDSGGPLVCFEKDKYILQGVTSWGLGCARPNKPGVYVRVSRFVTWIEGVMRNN

[1] = target: Transmembrane protease serine 11D (Homo sapiens) (UniProt O60235); test: Inhibition of transmembrane protease serine 11D (unknown origin) at 10 nM to 33.3 uM after 30 mins by gel-based ABPP assay
Chain of Transmembrane protease serine 11D (Homo sapiens) (O60235 1-186 limits assumed): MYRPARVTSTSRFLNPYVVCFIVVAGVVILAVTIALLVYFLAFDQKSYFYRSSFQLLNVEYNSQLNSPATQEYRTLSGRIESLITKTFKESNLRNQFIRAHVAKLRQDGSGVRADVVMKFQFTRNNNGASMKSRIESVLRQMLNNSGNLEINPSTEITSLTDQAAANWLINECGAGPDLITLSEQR
Chain of Transmembrane protease serine 11D (Homo sapiens) (O60235 187-418 limits assumed): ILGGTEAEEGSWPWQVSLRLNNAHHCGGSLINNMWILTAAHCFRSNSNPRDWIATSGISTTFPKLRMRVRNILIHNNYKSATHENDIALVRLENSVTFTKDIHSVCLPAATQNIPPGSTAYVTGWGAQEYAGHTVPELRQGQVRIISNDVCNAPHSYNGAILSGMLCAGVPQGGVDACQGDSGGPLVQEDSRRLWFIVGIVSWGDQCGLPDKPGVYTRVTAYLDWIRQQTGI

[2] = target: Lysosomal Pro-X carboxypeptidase (Homo sapiens) (UniProt P42785); test: Inhibition of prolylcarboxypeptidase (unknown origin) at 10 nM to 33.3 uM after 30 mins by gel-based ABPP assay
Chain of Lysosomal Pro-X carboxypeptidase (Homo sapiens) (P42785 whole entry): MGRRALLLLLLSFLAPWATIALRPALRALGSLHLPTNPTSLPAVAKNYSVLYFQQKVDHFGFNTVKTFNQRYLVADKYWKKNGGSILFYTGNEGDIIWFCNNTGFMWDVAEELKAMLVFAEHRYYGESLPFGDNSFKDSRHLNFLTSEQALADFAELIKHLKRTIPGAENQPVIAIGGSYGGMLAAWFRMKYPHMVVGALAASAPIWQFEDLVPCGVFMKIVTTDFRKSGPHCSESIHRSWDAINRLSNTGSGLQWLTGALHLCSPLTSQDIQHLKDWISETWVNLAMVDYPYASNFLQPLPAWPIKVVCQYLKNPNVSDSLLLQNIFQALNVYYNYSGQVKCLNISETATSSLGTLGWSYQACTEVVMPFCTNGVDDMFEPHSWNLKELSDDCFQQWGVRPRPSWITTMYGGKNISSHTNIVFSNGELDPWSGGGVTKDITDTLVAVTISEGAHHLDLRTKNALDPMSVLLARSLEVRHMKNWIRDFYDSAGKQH

[3] = target: Complement C1s subcomponent (Homo sapiens) (UniProt P09871); test: Inhibition of C1S (unknown origin) at 10 nM to 33.3 uM after 30 mins by gel-based ABPP assay
Chain of Complement C1s subcomponent (Homo sapiens) (P09871 16-437 limits assumed): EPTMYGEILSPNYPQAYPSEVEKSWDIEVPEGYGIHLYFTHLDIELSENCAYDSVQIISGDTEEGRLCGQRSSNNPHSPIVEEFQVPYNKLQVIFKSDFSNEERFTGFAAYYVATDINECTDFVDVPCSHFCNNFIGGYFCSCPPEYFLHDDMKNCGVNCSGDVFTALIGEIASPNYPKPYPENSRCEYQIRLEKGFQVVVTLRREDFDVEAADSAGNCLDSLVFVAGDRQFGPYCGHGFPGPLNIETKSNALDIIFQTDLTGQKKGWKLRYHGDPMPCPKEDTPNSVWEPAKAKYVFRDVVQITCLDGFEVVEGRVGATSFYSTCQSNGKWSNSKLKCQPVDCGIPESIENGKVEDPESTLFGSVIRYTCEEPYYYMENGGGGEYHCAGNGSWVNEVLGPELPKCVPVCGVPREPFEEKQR
Chain of Complement C1s subcomponent (Homo sapiens) (P09871 438-688 limits assumed): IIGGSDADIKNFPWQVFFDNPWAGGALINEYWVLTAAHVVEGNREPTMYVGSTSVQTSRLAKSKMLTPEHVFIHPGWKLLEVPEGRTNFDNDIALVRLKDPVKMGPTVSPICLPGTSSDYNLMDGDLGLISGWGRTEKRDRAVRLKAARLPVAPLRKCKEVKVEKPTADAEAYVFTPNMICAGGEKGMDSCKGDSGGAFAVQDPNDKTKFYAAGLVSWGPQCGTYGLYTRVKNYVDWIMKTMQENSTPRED

ASPC1 = test: Antimetastatic activity against human AsPC1 cells xenografted in BALB/c nu/nu mouse co-implanted with human PSC assessed as reduction in metastasis lesions in liver at 10 mg/kg/day, ip measured after 28 days post first dose by haematoxylin and eosin staining-based microscopic analysis; assay type: functional, organism-based; in short: as §1
[4] = target: Adenosine receptor A2a (Homo sapiens) (UniProt P29274); test: Displacement of [3H]ZM241385 from human wild type adenosine A2A receptor at 10 uM
Chain of Adenosine receptor A2a (Homo sapiens) (P29274 whole entry): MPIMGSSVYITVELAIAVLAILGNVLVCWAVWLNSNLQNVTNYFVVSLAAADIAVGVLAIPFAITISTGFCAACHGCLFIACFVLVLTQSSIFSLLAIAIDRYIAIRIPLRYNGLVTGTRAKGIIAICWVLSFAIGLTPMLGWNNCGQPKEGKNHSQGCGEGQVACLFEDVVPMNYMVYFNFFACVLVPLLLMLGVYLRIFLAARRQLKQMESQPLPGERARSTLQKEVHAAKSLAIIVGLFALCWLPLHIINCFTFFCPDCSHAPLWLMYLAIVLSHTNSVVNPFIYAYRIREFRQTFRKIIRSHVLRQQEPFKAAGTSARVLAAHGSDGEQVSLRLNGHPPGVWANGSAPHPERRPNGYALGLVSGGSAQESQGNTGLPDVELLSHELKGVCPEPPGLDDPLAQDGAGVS
In short: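 Compounds tested at 10 µM for displacement of 2.5 nM [3H]ZM241385 from human wild-type A2A receptor. Total binding taken without inhibitor. Nonspecific binding defined with 100 µM NECA. At least three independent experiments, each in duplicate. Mean ± SEM.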

[5] = target: T1, Epithelial sodium channel subunit beta (Homo sapiens, UniProt P51168); test: Inhibition of S-3969-stimulated recombinant human ENaC beta subunit expressed in HEK293 cells at 10 uM preincubated for 5 mins followed by S-3969 stimulation by FLIPR assay; assay type: cell-based; details: hek293, 10 µM
T1 sequence (P51168 whole entry): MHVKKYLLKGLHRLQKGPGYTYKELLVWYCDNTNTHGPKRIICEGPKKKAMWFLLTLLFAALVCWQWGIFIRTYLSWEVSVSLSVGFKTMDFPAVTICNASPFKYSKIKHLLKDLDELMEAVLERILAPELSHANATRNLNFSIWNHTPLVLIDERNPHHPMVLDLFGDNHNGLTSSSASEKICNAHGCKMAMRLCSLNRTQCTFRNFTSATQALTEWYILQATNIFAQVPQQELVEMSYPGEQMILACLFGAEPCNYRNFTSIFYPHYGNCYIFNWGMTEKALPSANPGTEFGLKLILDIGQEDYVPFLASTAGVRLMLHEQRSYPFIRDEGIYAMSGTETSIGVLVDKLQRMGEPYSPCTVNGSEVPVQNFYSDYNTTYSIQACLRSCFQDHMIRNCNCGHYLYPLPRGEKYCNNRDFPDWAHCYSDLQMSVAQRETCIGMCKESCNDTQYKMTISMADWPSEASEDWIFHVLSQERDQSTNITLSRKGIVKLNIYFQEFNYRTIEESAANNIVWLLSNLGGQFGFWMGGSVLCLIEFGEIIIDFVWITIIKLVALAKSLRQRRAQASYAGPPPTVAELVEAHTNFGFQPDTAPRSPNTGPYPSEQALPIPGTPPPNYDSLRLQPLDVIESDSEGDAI
In short: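 HEK-293 cells transfected with human ENaC α, β and γ cDNA together, plated at 20 000 cells/well, incubated overnight at 37 °C. Loaded with membrane-potential red dye for 30 min at 37 °C. Compound preincubated 5 min in HEPES-buffered salt solution (pH 7.4, 0.3% DMSO), then stimulated with 1 µM S-3969, read on FLIPR. Signal normalized to agonist alone (100%) and agonist plus 30 µM benzamil (0%). n = 4 wells.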

| SMILES | Activity (Homo sapiens) | inhibition (Plasminogen) | inhibition [1] | inhibition [2] | inhibition [3] | Activity (ASPC1) | inhibition [4] | inhibition (INH) [5] |
| --- | --- | --- | --- | --- | --- | --- | --- | --- |
| COc1ncc(-c2nc(C(=O)NC(=N)N)c(N)nc2N2CCCCCC2)cn1 | Active | Active | Active | Active | Active | Active |  |  |
| N=C(N)NC(=O)c1nc(Cl)c(N2CCCCCC2)nc1N [N,N-HEXAMETHYLENEAMILORIDE] |  |  |  |  |  |  | Active | Not Active |
| N=C(N)NC(=O)c1nc(-c2cc3ccccc3o2)c(N2CCCCCC2)nc1N |  |  |  |  |  |  |  | Not Active |
